Experimental data from ChEMBL document CHEMBL4219124, “Alleviating CYP and hERG liabilities by structure optimization of dihydrofuran-fused tricyclic benzo[d]imidazole series - Potent, selective and orally efficacious microsomal prostaglandin E synthase-1 (mPGES-1) inhibitors: Part-2” (Bioorg Med Chem Lett, 2018).

Tests used:
[1] = target: T1, Prostaglandin E synthase (Homo sapiens, UniProt O14684); test: Inhibition of mPGES1 in human A549 cells assessed as reduction in IL-1beta-induced PGE2 production preincubated for 30 mins followed by incubation with IL-1beta for 16 to 20 hrs measured after 10 mins by HTRF assay; format: cell-based
T1 sequence (O14684 whole entry): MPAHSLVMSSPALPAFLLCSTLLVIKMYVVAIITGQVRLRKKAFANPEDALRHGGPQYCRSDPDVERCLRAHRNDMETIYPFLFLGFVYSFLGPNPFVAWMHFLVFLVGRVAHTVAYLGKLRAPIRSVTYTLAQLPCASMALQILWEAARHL

[2] = target: T1, Prostaglandin E synthase; test: Inhibition of recombinant human mPGES1 expressed in CHO cells assessed as reduction in PGE2 production using PGH2 as substrate incubated for 10 mins followed by substrate addition measured for 1 min; format: cell-based
[3] = target: hERG (KCNH2) (Homo sapiens, UniProt Q12809); test: Inhibition of human ERG at 10 uM by patch clamp assay relative to control
Procedure, shortened: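 hERG current measured by patch clamp with test compound at 10 µM; result given as % inhibition.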

[4] = target: T1, Prostaglandin E synthase; test: Inhibition of mPGES1 in human whole blood assessed as reduction in LPS-induced PGE2 production measured after 20 to 24 hrs
[5] = Metabolic stability in human liver microsomes assessed as parent compound remaining at 1 uM after 60 mins in presence of NADPH by LC-MS/MS analysis; format: ADME, microsome; settings: read-out: Stability
Procedure, shortened: (§1)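 Compound incubated 60 min at 37 °C with human, rat or guinea pig liver microsomes; percent parent remaining, triplicates.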

[6] = target: CYP2C9 (Homo sapiens, UniProt P11712); test: Inhibition of CYP2C9 in human liver microsomes at 10 uM after 20 mins in presence of NADPH by LC-MS/MS analysis; format: ADME
Procedure, shortened: (§2)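 Percent inhibition of each CYP isoform by test compound at 10 µM, compared with a no-inhibitor control. Run in triplicate.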

[7] = target: CYP3A4 (Homo sapiens, UniProt P08684); test: Inhibition of CYP3A4 in human liver microsomes at 10 uM after 20 mins in presence of NADPH by LC-MS/MS analysis; format: ADME; procedure, shortened: as §2
[8] = target: T2, CYP1A2 (Homo sapiens, UniProt P05177); test: Inhibition of CYP1A2 in human liver microsomes at 10 uM after 20 mins in presence of NADPH by LC-MS/MS analysis; format: ADME; procedure, shortened: as §2
T2 sequence (P05177 whole entry): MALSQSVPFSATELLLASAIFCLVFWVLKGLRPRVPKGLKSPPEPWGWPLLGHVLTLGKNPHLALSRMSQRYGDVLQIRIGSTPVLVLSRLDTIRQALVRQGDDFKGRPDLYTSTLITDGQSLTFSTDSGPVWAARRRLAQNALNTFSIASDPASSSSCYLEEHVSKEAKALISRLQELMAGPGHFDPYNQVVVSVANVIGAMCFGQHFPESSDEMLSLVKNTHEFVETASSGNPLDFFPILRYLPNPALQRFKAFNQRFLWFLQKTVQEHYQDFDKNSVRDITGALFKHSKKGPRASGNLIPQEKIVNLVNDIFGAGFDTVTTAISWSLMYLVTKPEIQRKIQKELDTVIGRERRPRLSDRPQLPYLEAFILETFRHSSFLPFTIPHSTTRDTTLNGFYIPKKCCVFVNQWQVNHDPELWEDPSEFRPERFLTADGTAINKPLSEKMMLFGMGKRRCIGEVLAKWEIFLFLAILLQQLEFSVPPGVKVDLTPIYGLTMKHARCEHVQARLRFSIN

[9] = Protein binding in human plasma at 10 uM after 5 hrs by equilibrium dialysis based LC-MS/MS analysis; format: ADME, cell-free; settings: read-out: PPB (converted)
Procedure, shortened: (§3)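 Equilibrium dialysis at 10 μM compound; result expressed as percent bound.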

[10] = Metabolic stability in guinea pig liver microsomes assessed as parent compound remaining at 1 uM after 60 mins in presence of NADPH by LC-MS/MS analysis; format: ADME, Cavia porcellus, microsome; settings: read-out: Stability; procedure, shortened: as §1
[11] = target: CYP2D6 (Homo sapiens, UniProt P10635); test: (§4) Inhibition of CYP2D6 in human liver microsomes at 10 uM after 20 mins in presence of NADPH by LC-MS/MS analysis; format: ADME; settings: liver microsomes; procedure, shortened: as §2
[12] = Protein binding in guinea pig plasma at 10 uM after 5 hrs by equilibrium dialysis based LC-MS/MS analysis; format: ADME, cell-free, Cavia porcellus; settings: read-out: PPB (converted); procedure, shortened: as §3
[13] = target: CYP2C19 (Homo sapiens, UniProt P33261); test: Inhibition of CYP2C19 in human liver microsomes at 10 uM after 40 mins in presence of NADPH by LC-MS/MS analysis; format: ADME; procedure, shortened: as §2
[14] = Metabolic stability in rat liver microsomes assessed as parent compound remaining at 1 uM after 60 mins in presence of NADPH by LC-MS/MS analysis; format: ADME, microsome; settings: read-out: Stability; procedure, shortened: as §1
[15] = Apparent passive permeability of the compound by PAMPA; format: ADME
Procedure, shortened: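 Passive permeability by PAMPA, using a 2% lecithin in dodecane membrane. Run in triplicate.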

[16] = target: Cytochrome P450 2D6 (Homo sapiens, UniProt P10635); test: as §4; format: ADME; settings: microsomes, 20 min, 10 µM; procedure, shortened: as §2
Cytochrome P450 2D6, sequence (P10635 whole entry): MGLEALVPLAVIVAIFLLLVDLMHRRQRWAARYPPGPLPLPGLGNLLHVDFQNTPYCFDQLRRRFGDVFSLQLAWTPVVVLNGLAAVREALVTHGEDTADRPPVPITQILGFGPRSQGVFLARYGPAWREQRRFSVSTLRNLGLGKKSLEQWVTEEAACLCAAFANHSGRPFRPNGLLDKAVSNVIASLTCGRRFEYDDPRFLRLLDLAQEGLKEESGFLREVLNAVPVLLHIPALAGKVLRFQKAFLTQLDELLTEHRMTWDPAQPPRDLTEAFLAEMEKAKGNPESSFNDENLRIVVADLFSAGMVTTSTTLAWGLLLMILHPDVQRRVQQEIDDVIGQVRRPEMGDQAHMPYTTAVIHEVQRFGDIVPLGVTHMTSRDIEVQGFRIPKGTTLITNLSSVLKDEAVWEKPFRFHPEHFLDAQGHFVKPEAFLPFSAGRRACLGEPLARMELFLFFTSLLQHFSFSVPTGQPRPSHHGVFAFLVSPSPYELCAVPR

CYP3A4, sequence (P08684 whole entry): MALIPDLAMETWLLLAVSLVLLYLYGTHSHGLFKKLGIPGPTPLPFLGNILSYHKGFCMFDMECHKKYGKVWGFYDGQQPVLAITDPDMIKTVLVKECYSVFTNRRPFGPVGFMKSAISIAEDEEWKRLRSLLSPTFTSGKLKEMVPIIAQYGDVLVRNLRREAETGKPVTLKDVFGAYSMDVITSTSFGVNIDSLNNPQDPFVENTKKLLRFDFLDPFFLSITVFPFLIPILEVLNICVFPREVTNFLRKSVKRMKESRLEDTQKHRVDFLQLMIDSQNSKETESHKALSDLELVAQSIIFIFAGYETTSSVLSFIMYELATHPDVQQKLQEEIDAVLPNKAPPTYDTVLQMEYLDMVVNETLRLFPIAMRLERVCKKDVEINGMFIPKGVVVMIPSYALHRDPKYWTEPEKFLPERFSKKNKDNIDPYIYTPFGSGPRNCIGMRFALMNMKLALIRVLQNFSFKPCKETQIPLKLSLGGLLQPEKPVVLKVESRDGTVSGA
CYP2D6, sequence (P10635 whole entry): as the sequence (P10635 whole entry) above
CYP2C19, sequence (P33261 whole entry): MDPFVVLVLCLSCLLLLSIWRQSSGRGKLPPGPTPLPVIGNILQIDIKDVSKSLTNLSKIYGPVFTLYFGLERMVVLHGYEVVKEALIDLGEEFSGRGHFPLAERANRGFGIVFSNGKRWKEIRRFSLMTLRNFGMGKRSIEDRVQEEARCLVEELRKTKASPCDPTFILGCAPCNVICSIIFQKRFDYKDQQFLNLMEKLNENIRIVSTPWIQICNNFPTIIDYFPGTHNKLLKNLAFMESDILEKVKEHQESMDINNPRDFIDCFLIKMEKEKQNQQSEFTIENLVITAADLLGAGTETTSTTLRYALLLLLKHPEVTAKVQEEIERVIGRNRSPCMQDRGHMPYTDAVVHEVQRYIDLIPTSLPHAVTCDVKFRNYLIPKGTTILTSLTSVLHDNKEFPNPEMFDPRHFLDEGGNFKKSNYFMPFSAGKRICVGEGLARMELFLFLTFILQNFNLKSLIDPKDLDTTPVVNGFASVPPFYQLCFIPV
CYP2C9, sequence (P11712 whole entry, canonical isoform): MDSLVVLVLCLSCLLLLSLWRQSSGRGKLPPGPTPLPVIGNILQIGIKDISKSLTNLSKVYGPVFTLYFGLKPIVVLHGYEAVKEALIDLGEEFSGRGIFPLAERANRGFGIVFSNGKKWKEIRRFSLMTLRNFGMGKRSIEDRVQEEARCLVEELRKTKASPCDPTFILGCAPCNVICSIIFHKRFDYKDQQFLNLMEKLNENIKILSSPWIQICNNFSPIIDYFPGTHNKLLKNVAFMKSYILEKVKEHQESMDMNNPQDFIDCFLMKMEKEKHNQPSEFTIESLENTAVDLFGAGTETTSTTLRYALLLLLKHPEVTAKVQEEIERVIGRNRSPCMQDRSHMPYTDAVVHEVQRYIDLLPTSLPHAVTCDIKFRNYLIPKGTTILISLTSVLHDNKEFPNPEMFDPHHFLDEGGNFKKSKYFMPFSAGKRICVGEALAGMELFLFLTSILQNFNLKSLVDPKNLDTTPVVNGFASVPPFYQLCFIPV
hERG (KCNH2), sequence (Q12809 whole entry): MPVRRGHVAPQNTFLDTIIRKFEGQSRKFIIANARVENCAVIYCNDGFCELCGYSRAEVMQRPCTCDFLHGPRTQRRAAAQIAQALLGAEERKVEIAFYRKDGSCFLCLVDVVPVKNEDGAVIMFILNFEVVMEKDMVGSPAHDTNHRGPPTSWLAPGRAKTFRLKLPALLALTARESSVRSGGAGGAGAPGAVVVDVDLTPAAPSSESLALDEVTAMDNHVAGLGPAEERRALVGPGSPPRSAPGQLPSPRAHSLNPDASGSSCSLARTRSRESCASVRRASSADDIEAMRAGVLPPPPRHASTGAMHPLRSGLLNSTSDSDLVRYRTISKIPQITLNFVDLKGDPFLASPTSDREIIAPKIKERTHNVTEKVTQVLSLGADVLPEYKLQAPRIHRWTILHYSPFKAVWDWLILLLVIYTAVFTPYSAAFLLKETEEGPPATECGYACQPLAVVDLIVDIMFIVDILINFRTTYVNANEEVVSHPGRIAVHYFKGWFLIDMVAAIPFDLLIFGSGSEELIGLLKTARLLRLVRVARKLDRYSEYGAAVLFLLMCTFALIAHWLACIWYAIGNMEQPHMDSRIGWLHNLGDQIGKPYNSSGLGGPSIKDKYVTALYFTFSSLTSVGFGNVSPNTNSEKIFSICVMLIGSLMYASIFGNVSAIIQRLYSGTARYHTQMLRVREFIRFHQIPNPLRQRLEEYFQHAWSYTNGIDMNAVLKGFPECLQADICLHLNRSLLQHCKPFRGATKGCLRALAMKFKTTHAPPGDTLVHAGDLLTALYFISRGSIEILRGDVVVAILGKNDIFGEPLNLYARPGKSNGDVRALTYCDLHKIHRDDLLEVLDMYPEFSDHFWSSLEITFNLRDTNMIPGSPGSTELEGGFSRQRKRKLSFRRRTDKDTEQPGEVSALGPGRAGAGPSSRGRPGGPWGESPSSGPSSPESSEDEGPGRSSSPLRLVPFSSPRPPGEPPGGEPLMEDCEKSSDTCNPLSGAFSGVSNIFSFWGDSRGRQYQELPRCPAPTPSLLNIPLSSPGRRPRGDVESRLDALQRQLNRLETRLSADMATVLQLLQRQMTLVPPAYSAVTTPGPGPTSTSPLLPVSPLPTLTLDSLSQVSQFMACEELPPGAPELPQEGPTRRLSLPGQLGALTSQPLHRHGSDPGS

SMILES	IC50 [1]	IC50 [2]	inhibition at 10 µM [3]	IC50 [4]	remaining at 1 h, 1 µM [5]	inhibition at 20 min, 10 µM [6]	inhibition at 20 min, 10 µM [7]	inhibition at 20 min, 10 µM [8]	fraction unbound at 5 h, 10 µM [9]	remaining at 1 h, 1 µM [10]	inhibition at 20 min, 10 µM [11]	fraction unbound at 5 h, 10 µM [12]	inhibition at 40 min, 10 µM [13]	remaining at 1 h, 1 µM [14]	Papp [15]	inhibition (INH) [16]
Cc1cccc(Cl)c1Nc1nc2cc(C(=O)Nc3ccc(C(F)(F)F)cn3)c3c(c2[nH]1)CC(C)(C)O3	27 nM	32 nM	–	–	–	–	–	–	–	–	–	–	–	–	–	–
Cc1ccc(NC(=O)c2cc3nc(Nc4c(F)cccc4Cl)n(C)c3c3c2OC(C)(C)C3)c(F)c1	3.1 nM	16 nM	12.8%	177 nM	68%	52%	23%	26%	< 0.005	58%	14%	< 0.005	24%	71%	–	–
CC1(C)Cc2c(c(C(=O)Nc3ccccc3C(F)(F)F)cc3nc(Nc4c(F)cccc4Cl)[nH]c23)O1	9.7 nM	5.1 nM	–	536 nM	93%	29%	11%	17%	< 0.005	89%	4%	< 0.005	46%	–	0.12 ×10⁻⁶ cm/s	–
Cn1c(Nc2c(F)cccc2Cl)nc2cc(C(=O)Nc3ccc(C4CC4)cc3)c3c(c21)CC(C)(C)O3	4.3 nM	4.9 nM	–	350 nM	97%	47%	19%	41%	–	51%	25%	–	24%	96%	–	–
CC1(C)Cc2c(c(C(=O)Nc3ccc(C(F)(F)F)cn3)cc3nc(Nc4c(F)cccc4Cl)[nH]c23)O1	14 nM	25 nM	–	955 nM	–	–	–	–	–	–	–	–	–	–	–	–
Cn1c(Nc2c(F)cccc2Cl)nc2cc(C(=O)Nc3ccc(C(F)(F)F)cn3)c3c(c21)CC(C)(C)O3	4 nM	12 nM	–	673 nM	58%	52%	17%	14%	0.0015	69%	3%	0.0035	10%	66%	–	–
Cn1c(Nc2c(F)cccc2Cl)nc2cc(C(=O)Nc3ccc(C(F)(F)F)cc3)c3c(c21)CC(C)(C)O3	–	–	–	–	100%	44%	–	34%	–	68%	-5%	–	-7%	68%	–	–
CC1(C)Cc2c(c(C(=O)Nc3cc(C4CC4)ccc3F)cc3nc(Nc4c(Cl)cccc4Cl)[nH]c23)O1	3.2 nM	16 nM	–	197 nM	95%	26%	21%	14%	–	74%	5%	–	10%	92%	–	–
CC1(C)Cc2c(c(C(=O)Nc3c(F)cccc3F)cc3nc(Nc4c(Cl)cccc4Cl)[nH]c23)O1	15 nM	6.4 nM	–	661 nM	72%	35%	24%	14%	–	80%	–	–	41%	–	–	Not Active
Cc1cccc(Cl)c1Nc1nc2cc(C(=O)Nc3cc(C4CC4)ccc3F)c3c(c2[nH]1)CC(C)(C)O3	–	10 nM	–	447 nM	93%	12%	-13%	14%	–	55%	31%	–	24%	89%	–	–
CC1(C)Cc2c(c(C(=O)Nc3cc(C(F)F)ccc3F)cc3nc(Nc4c(F)cccc4Cl)[nH]c23)O1	6.3 nM	9.2 nM	–	336 nM	88%	42%	4%	31%	0.0018	68%	-1%	0.005	22%	86%	–	–
CC1(C)Cc2c(c(C(=O)Nc3ccccc3C(F)(F)F)cc3nc(Nc4c(Cl)cccc4Cl)[nH]c23)O1	5.2 nM	4.9 nM	–	506 nM	–	16%	17%	18%	–	86%	–	–	30%	–	–	Not Active
CC1(C)Cc2c(c(C(=O)Nc3ccc(C(F)(F)F)cc3F)cc3nc(Nc4c(F)cccc4Cl)[nH]c23)O1	9.6 nM	3.1 nM	–	570 nM	100%	39%	37%	–	< 0.005	80%	–	< 0.005	16%	–	–	–
Cc1cc(C(F)(F)F)ccc1NC(=O)c1cc2nc(Nc3c(F)cccc3Cl)[nH]c2c2c1OC(C)(C)C2	6 nM	6.1 nM	16.2%	270 nM	82%	1%	20%	26%	–	72%	16%	–	38%	91%	0.31 ×10⁻⁶ cm/s	–
Cc1cccc(Cl)c1Nc1nc2cc(C(=O)Nc3ccc(F)c(C(F)(F)F)c3)c3c(c2[nH]1)CC(C)(C)O3	10 nM	5.4 nM	–	876 nM	95%	47%	30%	–	–	80%	–	–	31%	97%	–	–
CC1(C)Cc2c(c(C(=O)Nc3cc(C4CC4)ccc3F)cc3nc(Nc4c(F)cccc4Cl)[nH]c23)O1	6 nM	3.6 nM	–	1380 nM	100%	42%	-12%	36%	–	93%	7%	–	22%	93%	–	–
Cc1cccc(Cl)c1Nc1nc2cc(C(=O)Nc3ccc(C(F)(F)F)cc3)c3c(c2[nH]1)CC(C)(C)O3	11 nM	14 nM	–	337 nM	100%	46%	34%	25%	< 0.005	62%	6%	< 0.005	19%	–	–	–
